Assay outcomes from PubChem.
TRPC4 inh: inhibitors of mouse TRPC4 channel, primary screen, Fluo4 calcium, HEK293 TRPC4beta/mu-opioid cells; 0.39% of 300,000 active; B-score at 10 µM; DAMGO-evoked Fluo4 calcium flux; active compounds read low; Short transient receptor potential channel 4 (Mus musculus), Q9QUQ5;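 active = B-score over 3 SD under the library average, no early fluorescence shift, positive overall ratio signal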
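Assay system: Stable TRPC4beta/mu-opioid receptor HEK293 cells | Reagent: DAMGO in two steps, submaximal then maximal | Compound dosing: Single concentration per test compound | Signal: Fluo4 Ca2+ flux fluorescence | Evaluation: Per-well B score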
TRPC4 agonist: activators of mouse TRPC4 channel, primary screen, Fluo4 calcium, HEK293 TRPC4beta/mu-opioid cells. Short transient receptor potential channel 4 (Mus musculus), Q9QUQ5. Fluo4 calcium fluorescence; active compounds read high. B-score at 10 µM. 0.49% of 310,000 active. AID 2237, 2010;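 active = B-score above 5 SD of library B-scores, and initial fluorescence ratio not above library mean plus 5 SD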;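 also: positive B-score marks a calcium rise read as TRPC4 activation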
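Assay system: HEK293 stable line with TRPC4beta plus mu-opioid receptor; schedule: 45 min room-temperature Fluo4 loading, 110 s read; technique: kinetic Fluo4 calcium fluorescence; evaluation: integrated baseline-normalised fluorescence ratio, converted to per-well B score; controls: buffer (low) and maximal DAMGO (high)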
TRPC4 PAM: positive allosteric modulators of TRPC4, primary screen, cell-based, mouse TRPC4beta, HEK293 mu-opioid, Fluo-4 calcium; Short transient receptor potential channel 4 (Mus musculus), Q9QUQ5; DAMGO EC20, Fluo-4 Ca2+ flux; active compounds read high; B-score at 10 µM; 0.42% of 310,000 active;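 active = B-score of calcium response area above 5 SD of library B-scores, with initial fluorescence ratio within 5 SD of library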;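 also: B-score of integrated fluorescence ratio over time as area under calcium response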
TRPC6 act: mouse TRPC6 channel activators, primary screen, cell-based, HEK293, membrane potential dye. Short transient receptor potential channel 6 (Mus musculus), Q61143. HEK293-TRPC6 membrane potential dye fluorescence; active compounds read high. B-score at 10 µM. 0.13% of 310,000 active. AID 2550, 2010;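 active = B-score of the integrated fluorescence ratio above library mean plus 3 SD, and starting fluorescence ratio within library mean plus 5 SD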;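 also: higher score means more depolarization so channel activation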
Target sequence (Q61143 whole entry, looked up): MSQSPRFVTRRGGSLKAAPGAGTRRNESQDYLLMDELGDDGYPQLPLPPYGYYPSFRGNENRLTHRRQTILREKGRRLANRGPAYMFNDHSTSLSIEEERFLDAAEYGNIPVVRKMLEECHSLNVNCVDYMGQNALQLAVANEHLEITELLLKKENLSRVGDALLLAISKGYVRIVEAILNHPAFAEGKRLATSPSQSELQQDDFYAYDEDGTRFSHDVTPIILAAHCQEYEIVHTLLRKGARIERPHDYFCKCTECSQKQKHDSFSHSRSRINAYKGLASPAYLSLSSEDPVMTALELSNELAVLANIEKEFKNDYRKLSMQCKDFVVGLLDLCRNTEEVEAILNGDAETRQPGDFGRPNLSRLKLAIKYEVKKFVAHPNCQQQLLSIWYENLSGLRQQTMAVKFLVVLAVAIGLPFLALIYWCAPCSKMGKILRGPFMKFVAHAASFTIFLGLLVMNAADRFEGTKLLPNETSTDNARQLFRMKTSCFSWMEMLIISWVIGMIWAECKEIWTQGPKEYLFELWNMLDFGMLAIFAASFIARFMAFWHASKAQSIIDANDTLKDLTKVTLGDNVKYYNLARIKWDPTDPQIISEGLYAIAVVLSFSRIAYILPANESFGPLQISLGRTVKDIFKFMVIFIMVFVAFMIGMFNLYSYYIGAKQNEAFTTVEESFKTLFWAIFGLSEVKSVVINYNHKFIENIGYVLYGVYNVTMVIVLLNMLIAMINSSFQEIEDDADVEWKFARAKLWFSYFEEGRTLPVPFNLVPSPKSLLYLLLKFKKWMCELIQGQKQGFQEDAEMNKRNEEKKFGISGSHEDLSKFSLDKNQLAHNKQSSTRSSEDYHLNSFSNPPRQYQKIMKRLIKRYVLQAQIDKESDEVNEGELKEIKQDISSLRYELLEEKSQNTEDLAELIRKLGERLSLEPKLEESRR
TRPC6 inh: mouse TRPC6 channel inhibitors, primary screen, cell-based, HEK293, membrane potential dye; AID 2553, 2010; B-score at 10 µM; 1.1% of 310,000 active; ACh-evoked depolarization; active compounds read low;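 active = B-score under library mean minus 3 SD, initial fluorescence not abnormally high, positive integrated signal ratio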;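 also: B-score derived from integrated fluorescence ratio over the kinetic read; more negative B-score means stronger inhibition of depolarization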
The depositor's hits bear a star; i = inactive. Rows were chosen to be rich in hits. Some 2.3% of all compounds tested hit in one or more screens of this group.

SMILES	TRPC4 inh	TRPC4 agonist	TRPC4 PAM	TRPC6 act	TRPC6 inh
O=C(NCCc1ccccn1)c1ccc(OC2CCN(CCc3ccccc3)CC2)cc1	i	66*	i	i	i
Cc1ccc2c(c1)N(C(=O)CCC(=O)NCc1cccc(Cl)c1)CC(C)O2 (stereo unspecified)	-7*	i	i	i	i
CN(CC(=O)Nc1ccc(SC(F)F)cc1)C1CCCCC1	-6*	i	i	i	i
COc1ccccc1S(=O)(=O)Nc1cc(C)nn1-c1ccc(C)cc1	i	i	i	i	i
Cc1ccc(-c2csc3ncnc(NCCN4CCOCC4)c23)cc1	-6*	i	i	i	i
COc1ccc(C(CNc2ccc(C(F)(F)F)cn2)N(C)C)cc1OC (stereo unspecified)	-6*	i	i	i	i
O=[N+]([O-])c1ccc(N2CCN(CCO)CC2)c2ncccc12	i	56*	21*	i	i
CCc1ccccc1N(C(=O)c1ccco1)C(C(=O)NC1CCCC1)c1cccnc1 (stereo unspecified)	i	i	i	i	i
Cc1ccc(N2CCN(c3ccc(NCc4nc5ccccc5n4C)cc3)CC2)cc1	i	122*	i	i	i
COc1cc(/C=C2/C(=O)ON=C2c2ccccc2)ccc1O	i	i	i	i	i
CCOc1c(OC)ccc2c3c(c(=O)oc12)CCCC3	i	i	i	i	i
Cc1ccc(C2(CCNCc3ccc(N(C)C)cc3)CCOC(C(C)C)C2)cc1 (stereo unspecified)	i	111*	i	i	i
O=C1CC(NS(=O)(=O)c2cccs2)CN1c1ccccc1 (stereo unspecified)	i	i	18*	i	i
Cc1ccc(C(=O)NNC(=S)NC(=O)COc2ccccc2)cc1	i	119*	i	i	i
CC(C)Oc1ccc(CSC(=N)N)cc1	i	i	i	i	i
Cc1ccc(Nc2nc(NCCCN3CCOCC3)nc(N)c2[N+](=O)[O-])cc1	-6*	i	i	i	i
CC1=NN(C(=O)COc2ccc(C)c(C)c2)C(O)(c2ccc(Cl)cc2)C1 (stereo unspecified)	i	i	22*	i	i
O=C(/C=C/c1cccs1)NC(=S)NNC(=O)c1ccccc1O	i	47*	i	i	i
S=c1[nH]nc(-c2cc3c(s2)-c2ccccc2CC3)o1	-6*	i	i	i	i
CN1CCN(CCCNC(=O)c2cc3c(-c4ccc(Cl)cc4)nn(C)c3s2)CC1	i	i	11*	i	i
O=C(COC(=O)c1ccccc1C(=O)c1ccccc1)NCCc1ccccc1	i	i	i	i	i
Cc1cc(C(C)(C)C)cc(C)c1S(=O)(=O)N1CC(=O)Nc2ccccc21	i	i	i	i	i
CCCCOc1ccc(CN(CCO)CCO)cc1[N+](=O)[O-]	i	i	i	i	i
O=C(Nc1ccccn1)c1ccc(Cl)c(S(=O)(=O)N2CCCCCC2)c1	i	i	i	i	i
COc1ccc(C(=O)Nc2nnc(Cc3ccc(OC)c(OC)c3)s2)cc1	i	i	i	i	i
SMILES	TRPC4 inh	TRPC4 agonist	TRPC4 PAM	TRPC6 act	TRPC6 inh
CC(=O)OCCOc1nc(N(C)C)nc(N(C)C)n1	i	i	i	i	i
C=CCc1cc(Cl)ccc1OCCn1ccnc1	i	116*	14*	i	i
COc1cccc(CC(=O)NC2CCCN(Cc3ccc(Cl)cc3)C2)c1 (stereo unspecified)	i	i	14*	i	i
N#Cc1ccc(OCC(O)CN2CCN(c3ncc(C(F)(F)F)cc3Cl)CC2)cc1 (stereo unspecified)	i	i	25*	i	i
CC(C)(C)c1cc(C(=O)CCN2CCOCC2)cc(C(C)(C)C)c1O	i	i	11*	i	i
CNC(=S)NNC(=O)c1cccn(Cc2cccc(Cl)c2)c1=O	i	i	13*	i	i
CN(C)CCCN(C(=O)c1ccc(S(=O)(=O)N2CCCCCC2)cc1)c1nc2c(F)cccc2s1	-6*	54*	i	i	i
COC(=O)N/N=C(\C)c1ccc(-n2ccnc2)cc1	i	i	i	i	i
O=C(Cc1cccc(C(F)(F)F)c1)NCc1ccc(Cl)cc1	i	i	i	i	i
O=C(CCOc1ccccc1)Nc1ccc(S(=O)(=O)N2CCCC2)cc1	i	i	i	i	i
Cc1cccc(C(=O)NC(=S)NNC(=O)Cc2ccccc2)c1	i	219*	i	i	i
O=C(Nc1nnc(-c2ccccc2Cl)o1)c1nc2ccccc2s1	i	185*	i	i	i
CN(C)CCC1Sc2ccccc2Oc2ccccc21 (stereo unspecified)	-6*	i	i	i	i
Cc1c(C(=O)OCC(C)(C)CN(C)C)oc2ccccc12	i	i	i	i	i
Cc1ccn2c(NC3CCCC3)c(-c3cccs3)nc2c1	-6*	i	i	i	i
CN(C)CCCNc1ncnc2c1cnn2Cc1ccccc1Cl	i	i	18*	i	i
O=C1/C(=C/c2ccc([N+](=O)[O-])cc2)C=C(c2ccccc2)N1c1ccc(O)cc1	i	i	i	i	-5.2*
O=S(=O)(NCC1(N2CCOCC2)CCCCC1)c1ccc(Cl)cc1C(F)(F)F	i	47*	i	i	i
C1CCN(c2nc(N3CCCC3)nc(N3CCNCC3)n2)C1	i	i	16*	i	i
COc1ccc(C(CNC(=O)Cc2ccccc2Cl)N2CCCCC2)cc1 (stereo unspecified)	i	i	i	i	i
CCOC(=O)C(=O)c1csc(NC(=O)CCSc2ccc(C)cc2)n1	i	i	i	i	i
Cc1ccnc(N2C(=O)CSC2c2ccc(Cl)cc2)c1 (stereo unspecified)	i	i	i	i	i
O=C(O)CCC(=O)NCc1c(Cl)cccc1Sc1ccc(Cl)cc1	i	i	i	i	i
COc1ccc(NC(=O)NC(C(F)(F)F)C(F)(F)F)cc1	i	i	i	i	i
